In ChEMBL document CHEMBL2176949 (J Med Chem, 2012):

Legend:
[1] = biological target: T1, Neuronal acetylcholine receptor subunit alpha-7 (Rattus norvegicus, UniProt Q05941); experiment: Binding affinity to rat alpha7 nAChR
[2] = biological target: Neuronal acetylcholine receptor; alpha4/beta2 (Rattus norvegicus, UniProt P09483+P12390); experiment: Binding affinity to rat alpha4beta2 nAChR
[3] = biological target: T1, Neuronal acetylcholine receptor subunit alpha-7; experiment: Binding affinity to rat alpha7 nAChR expressed in Xenopus laevis oocytes; type: cell-based, Oocyte
[4] = biological target: T1, Neuronal acetylcholine receptor subunit alpha-7; experiment: Agonist activity at rat alpha7 nAChR expressed in Xenopus laevis oocytes by two-electrode voltage clamp assay; type: functional, cell-based, Oocyte
[5] = biological target: T2, Neuronal acetylcholine receptor; alpha4/beta2 (Homo sapiens, UniProt P17787+P43681); experiment: Agonist activity at human alpha4beta2 nAChR low sensitivity form expressed in human SH-EP1 cells assessed as increase in calcium flux by FLIPR; type: functional, cell-based
[6] = Agonist activity at human nAChR alpha6/alpha3beta2beta3 V273S mutant expressed in HEK293T cells by FLIPR relative to 10 uM nicotine; type: functional, HEK-293T
[7] = organism: Homo sapiens; experiment: Selectivity index, ratio of Ki for human alpha3beta4 nAChR to Ki for human alpha4beta2 nAChR
[8] = biological target: T3, Neuronal acetylcholine receptor; alpha3/beta4 (Homo sapiens, UniProt P30926+P32297); experiment: Agonist activity at human alpha3beta4 nAChR expressed in human SH-SY5Y cells assessed as increase in calcium flux by FLIPR; type: functional, cell-based
[9] = biological target: T3, Neuronal acetylcholine receptor; alpha3/beta4; experiment: Agonist activity at human alpha3beta4 nAChR expressed in human SH-SY5Y cells assessed as increase in calcium flux by FLIPR relative to 10 uM nicotine; type: functional, cell-based
[10] = biological target: Neuronal acetylcholine receptor subunit alpha-7 (Homo sapiens, UniProt P36544); experiment: Displacement of [3H]epibatidine from human alpha7 nAChR expressed in human HEK/RIC3 cells; type: cell-based
Outline: (§1)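 Binding to membranes from the cell lines: homogenised in PBS pH 7.4, spun at 40000g for 20 min at 4 °C, then incubated 2 h on ice in PBS with competitor (0.001 nM to 100 μM) and radioligand. Filters washed in ice-cold PBS and counted by scintillation. IC50 from nonlinear regression; Ki by Cheng-Prusoff. Minimum of three assays, ± SEM.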

[11] = biological target: Nicotinic acetylcholine receptor alpha6/alpha3/beta2/beta3 (Rattus norvegicus) (UniProt P04757+P12390+P12391+P43143); experiment: Agonist activity at alpha6/alpha3beta2beta3 nAChR in Sprague-Dawley rat striatal synaptosomes assessed as induction of dopamine release relative to 10 uM nicotine; type: functional, subcellular; conditions: Brain
[12] = organism: Homo sapiens; experiment: Ratio of EC50 for human nAChR alpha6/alpha3beta2beta3 V273S mutant to Ki for human alpha6/alpha3beta2beta3 nAChR
[13] = biological target: T2, Neuronal acetylcholine receptor; alpha4/beta2; experiment: Agonist activity at human alpha4beta2 nAChR expressed in human SH-EP1 cells by whole cell voltage clamp based electrophysiology method; type: functional
Outline: (§2)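 Whole-cell voltage clamp at -60 mV, room temperature (22 ± 1 °C), one cell per agonist load, Dynaflow fast application. Agonist applied 1 s for α4β2 and 0.5 s for α7, with 30 s washout. Tris-based pipette solution, pH 7.3. Concentration-response data fitted to the Hill equation, with α4β2 fitted as the sum of two Hill equations. Max % relative to 1 mM ACh.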

[14] = biological target: Nicotinic acetylcholine receptor alpha6/alpha3/beta2/beta3 (Rattus norvegicus, UniProt P04757+P12390+P12391+P43143); experiment: Agonist activity at alpha6/alpha3beta2beta3 nAChR in Sprague-Dawley rat striatal synaptosomes assessed as induction of dopamine release; type: functional, subcellular, Brain
[15] = biological target: T2, Neuronal acetylcholine receptor; alpha4/beta2; experiment: Agonist activity at human alpha4beta2 nAChR expressed in human SH-EP1 cells by whole cell voltage clamp based electrophysiology method relative to 1 mM acetylcholine; type: functional; outline: as §2
[16] = Agonist activity at rat alpha7 nAChR T6'S59 mutant expressed in rat GH4C1 cells by whole cell voltage clamp based electrophysiology method relative to 1 mM acetylcholine; type: functional, GH4-C1; outline: as §2
[17] = Agonist activity at rat alpha7 nAChR T6'S59 mutant expressed in rat GH4C1 cells by whole cell voltage clamp based electrophysiology method; type: functional; conditions: GH4-C1; outline: as §2
[18] = biological target: T2, Neuronal acetylcholine receptor; alpha4/beta2; experiment: Agonist activity at human alpha4beta2 nAChR high sensitivity form expressed in human SH-EP1 cells assessed as increase in calcium flux by FLIPR; type: functional, cell-based
[19] = biological target: T2, Neuronal acetylcholine receptor; alpha4/beta2; experiment: Displacement of [3H]nicotine from human alpha4beta2 nAChR expressed in human SH-EP1 cells; type: cell-based; outline: as §1
[20] = Agonist activity at human nAChR alpha6/alpha3beta2beta3 V273S mutant expressed in HEK293T cells by FLIPR; type: functional, cell-based; conditions: HEK-293T
[21] = biological target: T3, Neuronal acetylcholine receptor; alpha3/beta4; experiment: Displacement of [3H]epibatidine from human alpha3beta4 nAChR expressed in human SH-SY5Y cells; type: cell-based; outline: as §1
[22] = biological target: Neuronal acetylcholine receptor; alpha3/alpha6/beta2/beta3 (Homo sapiens, UniProt P17787+P32297+Q05901+Q15825); experiment: Displacement of [3H]epibatidine from human alpha6/alpha3beta2beta3 nAChR expressed in HEK293T cells
[23] = biological target: T2, Neuronal acetylcholine receptor; alpha4/beta2; experiment: Agonist activity at human alpha4beta2 nAChR low sensitivity form expressed in human SH-EP1 cells assessed as increase in calcium flux by FLIPR relative to 10 uM nicotine; type: functional, cell-based
[24] = biological target: T2, Neuronal acetylcholine receptor; alpha4/beta2; experiment: Agonist activity at human alpha4beta2 nAChR high sensitivity form expressed in human SH-EP1 cells assessed as increase in calcium flux by FLIPR relative to 10 uM nicotine; type: functional, cell-based
[25] = biological target: Neuronal acetylcholine receptor subunit alpha-7 (Mus musculus, UniProt P49582)
Sequence of Neuronal acetylcholine receptor subunit alpha-7 (Mus musculus, UniProt P49582) (P49582 whole entry): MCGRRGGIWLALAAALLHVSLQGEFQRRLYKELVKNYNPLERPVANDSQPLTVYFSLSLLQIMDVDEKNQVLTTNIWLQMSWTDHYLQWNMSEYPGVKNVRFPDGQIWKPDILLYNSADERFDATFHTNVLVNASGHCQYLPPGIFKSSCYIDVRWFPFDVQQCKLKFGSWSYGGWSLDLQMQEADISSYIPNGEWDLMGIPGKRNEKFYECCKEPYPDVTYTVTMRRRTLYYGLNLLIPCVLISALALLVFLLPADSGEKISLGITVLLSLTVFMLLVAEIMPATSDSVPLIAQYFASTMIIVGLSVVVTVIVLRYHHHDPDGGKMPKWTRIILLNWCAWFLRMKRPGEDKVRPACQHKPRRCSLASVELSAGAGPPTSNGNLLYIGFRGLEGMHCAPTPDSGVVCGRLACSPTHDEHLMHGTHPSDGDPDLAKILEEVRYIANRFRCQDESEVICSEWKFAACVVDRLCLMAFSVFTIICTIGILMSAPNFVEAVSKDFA

T2 sequence (P17787 whole entry): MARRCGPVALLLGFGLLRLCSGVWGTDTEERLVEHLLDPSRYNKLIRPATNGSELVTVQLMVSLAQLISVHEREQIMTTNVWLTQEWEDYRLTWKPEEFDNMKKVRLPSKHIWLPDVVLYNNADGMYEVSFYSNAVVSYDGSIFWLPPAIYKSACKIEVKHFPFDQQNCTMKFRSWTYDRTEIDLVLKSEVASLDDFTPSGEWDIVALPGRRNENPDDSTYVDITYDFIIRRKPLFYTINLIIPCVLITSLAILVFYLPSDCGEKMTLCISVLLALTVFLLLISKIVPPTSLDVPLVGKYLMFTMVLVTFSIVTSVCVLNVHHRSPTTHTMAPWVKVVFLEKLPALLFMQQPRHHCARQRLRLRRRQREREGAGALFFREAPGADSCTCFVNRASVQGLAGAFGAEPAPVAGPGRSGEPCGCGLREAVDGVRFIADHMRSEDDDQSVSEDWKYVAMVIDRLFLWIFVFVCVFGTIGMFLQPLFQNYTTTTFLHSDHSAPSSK
T2 sequence (P43681 whole entry): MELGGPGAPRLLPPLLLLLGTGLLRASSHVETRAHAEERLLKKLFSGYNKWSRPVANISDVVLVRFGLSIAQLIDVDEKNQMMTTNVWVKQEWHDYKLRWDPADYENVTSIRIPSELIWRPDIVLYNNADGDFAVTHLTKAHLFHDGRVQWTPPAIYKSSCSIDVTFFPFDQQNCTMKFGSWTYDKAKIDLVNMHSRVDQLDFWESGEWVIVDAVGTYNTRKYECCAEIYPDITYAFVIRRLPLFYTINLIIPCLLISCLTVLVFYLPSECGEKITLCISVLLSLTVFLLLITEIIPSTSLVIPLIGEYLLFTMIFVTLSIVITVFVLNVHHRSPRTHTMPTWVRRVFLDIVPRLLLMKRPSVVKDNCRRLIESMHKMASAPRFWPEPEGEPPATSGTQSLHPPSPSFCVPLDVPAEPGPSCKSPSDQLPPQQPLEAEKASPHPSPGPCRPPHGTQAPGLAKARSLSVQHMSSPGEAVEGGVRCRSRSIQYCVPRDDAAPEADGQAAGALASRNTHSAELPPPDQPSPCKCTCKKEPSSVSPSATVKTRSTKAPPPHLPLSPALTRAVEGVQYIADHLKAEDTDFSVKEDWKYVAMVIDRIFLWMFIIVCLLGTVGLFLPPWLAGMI
Sequence of Neuronal acetylcholine receptor; alpha3/alpha6/beta2/beta3 (P17787 whole entry): as the sequence (P17787 whole entry) above
Sequence of Neuronal acetylcholine receptor; alpha3/alpha6/beta2/beta3 (P32297 whole entry): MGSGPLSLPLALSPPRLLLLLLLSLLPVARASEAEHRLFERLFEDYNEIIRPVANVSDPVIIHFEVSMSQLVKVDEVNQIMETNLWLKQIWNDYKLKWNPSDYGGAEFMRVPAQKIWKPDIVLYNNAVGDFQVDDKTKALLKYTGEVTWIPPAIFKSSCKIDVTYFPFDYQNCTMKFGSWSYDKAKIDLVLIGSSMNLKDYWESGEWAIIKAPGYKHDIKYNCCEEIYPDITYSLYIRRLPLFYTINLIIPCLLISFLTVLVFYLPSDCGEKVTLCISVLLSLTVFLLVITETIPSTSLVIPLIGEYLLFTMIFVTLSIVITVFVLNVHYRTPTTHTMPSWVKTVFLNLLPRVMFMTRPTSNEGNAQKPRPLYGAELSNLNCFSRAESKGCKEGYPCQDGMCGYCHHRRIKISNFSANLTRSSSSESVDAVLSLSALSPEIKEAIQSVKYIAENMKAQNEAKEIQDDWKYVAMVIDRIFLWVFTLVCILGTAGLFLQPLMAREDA
Sequence of Neuronal acetylcholine receptor; alpha3/alpha6/beta2/beta3 (Q15825 whole entry): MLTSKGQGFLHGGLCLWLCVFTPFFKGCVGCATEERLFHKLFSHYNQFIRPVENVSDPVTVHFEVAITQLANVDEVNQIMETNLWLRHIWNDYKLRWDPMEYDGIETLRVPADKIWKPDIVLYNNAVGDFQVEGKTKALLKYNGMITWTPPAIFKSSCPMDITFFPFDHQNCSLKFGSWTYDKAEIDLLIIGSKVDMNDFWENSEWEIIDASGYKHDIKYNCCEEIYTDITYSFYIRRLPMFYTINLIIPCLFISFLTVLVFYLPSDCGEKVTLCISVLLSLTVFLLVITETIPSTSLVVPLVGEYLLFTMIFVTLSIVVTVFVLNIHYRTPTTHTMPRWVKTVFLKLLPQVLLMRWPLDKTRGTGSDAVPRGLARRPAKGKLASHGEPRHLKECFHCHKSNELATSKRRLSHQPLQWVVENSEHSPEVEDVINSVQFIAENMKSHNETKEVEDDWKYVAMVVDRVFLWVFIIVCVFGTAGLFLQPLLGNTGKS
Sequence of Neuronal acetylcholine receptor; alpha3/alpha6/beta2/beta3 (Q05901 whole entry): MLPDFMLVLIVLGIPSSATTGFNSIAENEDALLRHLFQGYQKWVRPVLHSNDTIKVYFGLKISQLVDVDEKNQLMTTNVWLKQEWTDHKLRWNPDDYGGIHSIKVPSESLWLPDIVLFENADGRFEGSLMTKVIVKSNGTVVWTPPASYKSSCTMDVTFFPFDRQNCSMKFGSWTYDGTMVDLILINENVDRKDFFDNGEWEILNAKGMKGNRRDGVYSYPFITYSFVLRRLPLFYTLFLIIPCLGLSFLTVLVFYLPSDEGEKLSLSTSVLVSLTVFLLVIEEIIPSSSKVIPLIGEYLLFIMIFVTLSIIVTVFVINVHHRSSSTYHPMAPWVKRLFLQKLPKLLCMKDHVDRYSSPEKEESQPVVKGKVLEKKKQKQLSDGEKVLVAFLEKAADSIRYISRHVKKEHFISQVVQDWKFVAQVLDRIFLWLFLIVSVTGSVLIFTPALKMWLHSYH
T3 sequence (P30926 whole entry): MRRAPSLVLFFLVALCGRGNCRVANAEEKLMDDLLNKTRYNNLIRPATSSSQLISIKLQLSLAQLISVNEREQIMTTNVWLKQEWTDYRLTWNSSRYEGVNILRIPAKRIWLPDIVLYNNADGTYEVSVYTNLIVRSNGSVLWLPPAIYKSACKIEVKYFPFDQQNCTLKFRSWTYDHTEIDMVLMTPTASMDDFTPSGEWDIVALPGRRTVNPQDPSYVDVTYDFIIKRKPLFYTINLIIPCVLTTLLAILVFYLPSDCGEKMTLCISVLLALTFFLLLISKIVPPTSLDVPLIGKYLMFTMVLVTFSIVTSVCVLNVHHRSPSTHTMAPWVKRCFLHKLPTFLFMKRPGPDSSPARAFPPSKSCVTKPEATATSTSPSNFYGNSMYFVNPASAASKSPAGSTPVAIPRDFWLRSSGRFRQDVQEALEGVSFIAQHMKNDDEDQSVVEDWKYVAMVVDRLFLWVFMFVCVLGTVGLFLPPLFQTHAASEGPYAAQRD
T3 sequence (P32297 whole entry): as the sequence (P32297 whole entry) above
Sequence of Neuronal acetylcholine receptor subunit alpha-7 (Homo sapiens, UniProt P36544) (P36544 whole entry): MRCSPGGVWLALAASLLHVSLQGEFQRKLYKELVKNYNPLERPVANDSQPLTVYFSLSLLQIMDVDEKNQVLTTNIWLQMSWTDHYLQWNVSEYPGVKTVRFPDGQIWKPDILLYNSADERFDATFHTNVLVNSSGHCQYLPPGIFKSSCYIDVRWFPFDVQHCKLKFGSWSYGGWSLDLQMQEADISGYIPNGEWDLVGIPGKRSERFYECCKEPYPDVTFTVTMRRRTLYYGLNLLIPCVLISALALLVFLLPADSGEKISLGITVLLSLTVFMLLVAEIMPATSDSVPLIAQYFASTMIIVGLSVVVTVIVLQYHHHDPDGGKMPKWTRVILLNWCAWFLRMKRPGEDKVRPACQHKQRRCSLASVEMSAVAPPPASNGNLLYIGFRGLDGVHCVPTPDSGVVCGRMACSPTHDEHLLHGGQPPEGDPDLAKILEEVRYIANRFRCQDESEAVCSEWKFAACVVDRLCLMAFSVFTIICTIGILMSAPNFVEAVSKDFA
T1 sequence (Q05941 whole entry): as the sequence (P49582 whole entry) above, with R4G, T424A counted along it

Compound	EC50 [5]	%max [6]	EC50 [8]	%max [9]	Ki [10]	%max [11]	EC50 [13]	EC50 [14]	%max [15]	%max [16]	EC50 [17]	EC50 [18]	Ki [19]	EC50 [20]	Ki [21]	Ki [22]	%max [23]	%max [24]	other results
O=c1cccc2n1C[C@@H]1CNC[C@H]2C1 [CYTISINICLINE]	–	–	–	–	–	–	–	–	–	–	–	–	–	–	–	–	–	–	Ki [1]: 8 µM; Ki [2]: 1 nM
c1cnc2cc3c(cc2n1)[C@@H]1CNC[C@H]3C1 [VARENICLINE]	–	–	–	–	–	–	–	–	–	–	–	–	–	–	–	–	–	–	Ki [3]: 300 nM; EC50 [4]: 18 µM
C1=C(c2cccnc2)C[C@H]2CNC[C@@H]1C2	12 nM	110%	37 nM	142%	1.2 nM	73%	100 nM	0.95 nM	40%	20%	30 nM	2.3 nM	0.2 nM	0.014 µM	4 nM	0.95 nM	129%	114%	Ratio Ki [7]: 20; Ratio [12]: 15
CN1C[C@@H]2C=C(c3cccnc3)C[C@@H](C2)C1	> 10000 nM	9%	> 10000 nM	25%	70 nM	13%	3100 nM	855 nM	18%	87%	6000 nM	6660 nM	9.4 nM	> 10 µM	1800 nM	320 nM	17%	53%	–
C1=C(c2cncc(Oc3ccccc3)c2)CC2CNCC1C2 (stereo not given)	654 nM	0%	23 nM	101%	22 nM	57%	590 nM	718 nM	9%	31%	350 nM	62 nM	0.7 nM	> 10 µM	1.9 nM	4.8 nM	30%	52%	–
CC(C)Oc1cncc(C2=CC3CNCC(C2)C3)c1 (stereo not given)	562 nM	3%	69 nM	160%	105 nM	86%	1400 nM	1090 nM	11%	92%	2800 nM	164 nM	0.26 nM	> 10 µM	4.8 nM	2.6 nM	54%	75%	–
CN1C[C@H]2C=C(c3cccnc3)C[C@H](C2)C1	7660 nM	7%	7530 nM	31%	74 nM	27%	3500 nM	> 10000 nM	19%	100%	3800 nM	> 10000 nM	2.1 nM	> 10 µM	534 nM	300 nM	11%	19%	–
CN1CCC[C@H]1c1cccnc1 [NICOTINE]	–	–	–	–	–	–	–	–	–	–	–	–	–	–	–	–	–	–	Ki [25]: 244 nM
CC(C)Oc1cncc(C2=CC3CC(C2)CN(C)C3)c1 (stereo not given)	> 10000 nM	0.2%	> 10000 nM	15%	> 10000 nM	63%	3500 nM	879 nM	10%	60%	21300 nM	> 10000 nM	2.2 nM	> 10 µM	1730 nM	690 nM	3.3%	1%	–
C1=C(c2cccnc2)C[C@@H]2CNC[C@H]1C2	35 nM	82%	73 nM	139%	1.3 nM	49%	50 nM	1.4 nM	32%	28%	20 nM	2.3 nM	0.1 nM	0.015 µM	23 nM	1 nM	131%	111%	Ratio Ki [7]: 230; Ratio [12]: 15
